Data: ChEMBL document CHEMBL3616441, “Discovery of a Selective and CNS Penetrant Negative Allosteric Modulator of Metabotropic Glutamate Receptor Subtype 3 with Antidepressant and Anxiolytic Activity in Rodents” (J Med Chem, 2015)
Calls of active or inactive are those of the source. No cut-off for these calls is given here.

Key:
[1] = tested on: Brain; assay: Fraction unbound in rat brain; type: ADME, tissue-based
[2] = AUC (0 to infinity) in mouse at 10 mg/kg, ip; type: ADME, organism-based; parameters: dose 10 mg/kg, time infinity, route intraperitoneal; details: in vivo
[3] = tested on: Plasma; assay: Fraction unbound in mouse plasma; type: ADME, cell-free
[4] = target: Metabotropic glutamate receptor 3 (Rattus norvegicus) (UniProt P31422); assay: Negative allosteric modulation of rat mGlu3 receptor assessed as amplitude response at 30 uM relative to glutamate
Metabotropic glutamate receptor 3 (Rattus norvegicus), sequence (P31422 23-879 limits assumed): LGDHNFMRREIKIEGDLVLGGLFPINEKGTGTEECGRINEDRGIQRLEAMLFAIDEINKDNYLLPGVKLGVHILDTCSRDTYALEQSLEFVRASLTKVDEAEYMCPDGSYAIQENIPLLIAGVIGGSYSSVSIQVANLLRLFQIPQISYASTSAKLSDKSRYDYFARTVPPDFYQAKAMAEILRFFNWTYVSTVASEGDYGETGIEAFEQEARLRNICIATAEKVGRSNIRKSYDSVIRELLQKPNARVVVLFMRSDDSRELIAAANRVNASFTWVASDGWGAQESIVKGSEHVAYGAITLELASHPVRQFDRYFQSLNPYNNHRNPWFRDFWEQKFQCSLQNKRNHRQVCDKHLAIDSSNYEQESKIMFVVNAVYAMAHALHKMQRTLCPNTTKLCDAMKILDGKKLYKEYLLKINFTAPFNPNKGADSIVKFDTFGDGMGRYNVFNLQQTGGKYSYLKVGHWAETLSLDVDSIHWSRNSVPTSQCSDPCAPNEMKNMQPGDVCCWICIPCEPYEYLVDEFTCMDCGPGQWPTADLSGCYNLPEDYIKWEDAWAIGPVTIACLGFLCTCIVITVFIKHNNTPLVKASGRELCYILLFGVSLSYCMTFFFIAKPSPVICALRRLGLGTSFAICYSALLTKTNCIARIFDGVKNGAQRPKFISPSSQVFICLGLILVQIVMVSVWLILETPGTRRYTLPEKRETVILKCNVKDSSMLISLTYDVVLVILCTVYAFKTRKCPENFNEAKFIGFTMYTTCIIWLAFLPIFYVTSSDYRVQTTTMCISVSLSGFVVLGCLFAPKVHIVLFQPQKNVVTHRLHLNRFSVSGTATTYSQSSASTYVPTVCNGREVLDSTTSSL
Procedure, shortened: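 Calcium mobilization in cell line stably expressing rat mGlu3 with promiscuous Gα15; fluorescence read-out; amplitude of glutamate response with 30 μM test compound expressed as percentage of maximal response (100 μM glutamate); average of n = 3.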

[5] = target: Metabotropic glutamate receptor 5 (Rattus norvegicus, UniProt P31424); assay: Modulation of rat mGlu5 receptor assessed as calcium mobilization by cell based fluorescence assay; type: functional
Procedure, shortened: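 Calcium mobilization assay with fluorescence read-out in cells expressing mGlu5; full concentration-response curves; % Glu Max is the amplitude of response with 30 μM test compound as a percentage of the maximal response to 100 μM glutamate; values averaged over n-3.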

[6] = Plasma clearance in rat at 0.2 mg/kg, iv administered as cassette dose; type: ADME, organism-based
[7] = Volume of distribution at steady state in rat at 0.2 mg/kg, iv administered as cassette dose; type: ADME, organism-based; details: in vivo, read-out: Vdss
[8] = target: Cytochrome P450 2C9 (Homo sapiens, UniProt P11712); assay: Inhibition of CYP2C9 in human liver microsomes by cocktail assay; type: ADME
Cytochrome P450 2C9, sequence (P11712 whole entry, canonical isoform): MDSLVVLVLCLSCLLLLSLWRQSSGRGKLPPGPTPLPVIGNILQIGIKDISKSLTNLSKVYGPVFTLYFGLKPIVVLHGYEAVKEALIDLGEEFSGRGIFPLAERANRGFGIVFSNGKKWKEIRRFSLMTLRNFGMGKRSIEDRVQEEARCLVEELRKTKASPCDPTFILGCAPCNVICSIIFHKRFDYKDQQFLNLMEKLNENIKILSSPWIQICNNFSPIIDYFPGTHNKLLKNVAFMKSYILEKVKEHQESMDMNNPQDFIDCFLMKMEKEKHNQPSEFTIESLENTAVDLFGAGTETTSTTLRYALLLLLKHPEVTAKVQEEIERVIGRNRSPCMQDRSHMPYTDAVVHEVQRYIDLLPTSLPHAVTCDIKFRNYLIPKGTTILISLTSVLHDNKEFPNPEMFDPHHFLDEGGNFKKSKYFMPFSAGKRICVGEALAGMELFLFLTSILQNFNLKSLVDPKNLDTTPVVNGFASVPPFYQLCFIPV
Procedure, shortened: (§1)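 Human liver microsome cocktail incubation with probe substrates for four P450s; inhibition of each isoform measured.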

[9] = target: 5-hydroxytryptamine receptor 2B (Homo sapiens) (UniProt P41595); assay: Binding affinity to 5HT2B receptor (unknown origin) at 10 uM by radioligand binding assay
5-hydroxytryptamine receptor 2B (Homo sapiens), sequence (P41595 whole entry): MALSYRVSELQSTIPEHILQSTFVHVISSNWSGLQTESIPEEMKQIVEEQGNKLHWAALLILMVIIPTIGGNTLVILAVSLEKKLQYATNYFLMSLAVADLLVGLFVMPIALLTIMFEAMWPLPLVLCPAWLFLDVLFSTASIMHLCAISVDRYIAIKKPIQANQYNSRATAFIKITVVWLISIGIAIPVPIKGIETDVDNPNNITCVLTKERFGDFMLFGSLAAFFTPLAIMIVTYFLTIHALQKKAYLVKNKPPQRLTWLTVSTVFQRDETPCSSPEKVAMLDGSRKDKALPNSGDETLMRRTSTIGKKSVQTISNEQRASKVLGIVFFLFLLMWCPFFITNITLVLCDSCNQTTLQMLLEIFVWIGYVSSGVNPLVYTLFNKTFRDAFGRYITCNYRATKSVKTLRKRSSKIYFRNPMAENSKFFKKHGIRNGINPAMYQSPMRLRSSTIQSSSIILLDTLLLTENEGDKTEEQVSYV

[10] = target: Cytochrome P450 2D6 (Homo sapiens, UniProt P10635); assay: Inhibition of CYP2D6 in human liver microsomes by cocktail assay; type: ADME; procedure, shortened: as §1
Cytochrome P450 2D6, sequence (P10635 whole entry): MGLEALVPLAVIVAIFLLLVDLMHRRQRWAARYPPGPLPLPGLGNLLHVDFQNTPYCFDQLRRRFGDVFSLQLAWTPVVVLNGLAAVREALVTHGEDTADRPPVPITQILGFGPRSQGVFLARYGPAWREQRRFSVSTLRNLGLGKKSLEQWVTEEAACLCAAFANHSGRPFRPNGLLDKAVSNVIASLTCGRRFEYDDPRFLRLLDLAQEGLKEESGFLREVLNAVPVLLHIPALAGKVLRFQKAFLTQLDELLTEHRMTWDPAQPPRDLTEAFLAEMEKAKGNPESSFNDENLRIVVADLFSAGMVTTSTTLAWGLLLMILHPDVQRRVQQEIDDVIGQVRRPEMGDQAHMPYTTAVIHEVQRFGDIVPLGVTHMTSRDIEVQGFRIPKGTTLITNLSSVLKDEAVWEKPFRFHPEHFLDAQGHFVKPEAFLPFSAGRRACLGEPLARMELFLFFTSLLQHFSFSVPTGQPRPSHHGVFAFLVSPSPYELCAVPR

[11] = target: Cytochrome P450 3A4 (Homo sapiens, UniProt P08684); assay: Inhibition of CYP3A4 in human liver microsomes by cocktail assay; type: ADME; procedure, shortened: as §1
Cytochrome P450 3A4, sequence (P08684 whole entry): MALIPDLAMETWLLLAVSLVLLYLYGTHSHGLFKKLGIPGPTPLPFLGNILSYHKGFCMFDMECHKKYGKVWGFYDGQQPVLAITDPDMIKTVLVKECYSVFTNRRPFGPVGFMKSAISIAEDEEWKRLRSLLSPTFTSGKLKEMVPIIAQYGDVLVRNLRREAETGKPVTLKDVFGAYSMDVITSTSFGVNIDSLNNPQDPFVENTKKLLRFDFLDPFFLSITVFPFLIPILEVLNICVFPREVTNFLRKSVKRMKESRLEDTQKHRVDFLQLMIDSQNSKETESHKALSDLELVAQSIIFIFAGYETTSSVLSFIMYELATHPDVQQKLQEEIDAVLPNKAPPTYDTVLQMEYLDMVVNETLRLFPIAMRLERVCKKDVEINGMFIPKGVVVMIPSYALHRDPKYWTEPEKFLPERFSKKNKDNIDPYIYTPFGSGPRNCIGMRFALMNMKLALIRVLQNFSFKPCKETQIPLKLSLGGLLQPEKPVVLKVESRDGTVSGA

[12] = target: T1, Cytochrome P450 1A2 (Homo sapiens, UniProt P05177); assay: Inhibition of CYP1A2 in human liver microsomes by cocktail assay; type: ADME
T1 sequence (P05177 whole entry): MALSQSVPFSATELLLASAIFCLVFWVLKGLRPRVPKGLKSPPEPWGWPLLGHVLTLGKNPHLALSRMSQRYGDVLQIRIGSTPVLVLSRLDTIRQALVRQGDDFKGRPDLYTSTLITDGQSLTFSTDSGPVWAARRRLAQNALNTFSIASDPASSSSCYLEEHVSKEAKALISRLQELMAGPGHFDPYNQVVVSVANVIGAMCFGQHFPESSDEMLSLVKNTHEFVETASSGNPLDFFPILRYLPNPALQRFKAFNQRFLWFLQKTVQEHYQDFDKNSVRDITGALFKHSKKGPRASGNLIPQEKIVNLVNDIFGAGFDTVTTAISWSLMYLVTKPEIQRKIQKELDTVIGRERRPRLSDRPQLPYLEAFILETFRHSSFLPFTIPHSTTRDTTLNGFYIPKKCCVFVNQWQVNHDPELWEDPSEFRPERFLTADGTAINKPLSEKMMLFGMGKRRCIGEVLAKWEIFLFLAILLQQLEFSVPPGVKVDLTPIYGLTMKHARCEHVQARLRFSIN

[13] = Cmax in rat at 10 mg/kg, ip; type: ADME, organism-based; parameters: dose 10 mg/kg, route intraperitoneal; details: in vivo
[14] = Volume of distribution at steady state in rat at 1 mg/kg, iv and 3 mg/kg, po; type: ADME, organism-based; details: in vivo, read-out: Vdss
Procedure, shortened: (§2)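 Rat IV PK, n = 2, 1.0 mg/kg as solution in 10% EtOH, 50% PEG 400, 40% saline (1 mg/mL); oral arm 3.0 mg/kg as fine microsuspension in 0.1% Tween 80 and 0.5% methyl cellulose in H2O (0.3 mg/mL).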

[15] = AUC (0 to infinity) in rat at 10 mg/kg, ip; type: ADME, organism-based; parameters: dose 10 mg/kg, time infinity, route intraperitoneal; details: in vivo
[16] = Half life in rat at 0.2 mg/kg, iv administered as cassette dose; type: ADME, organism-based; details: in vivo
[17] = in vivo; details: rat, ip, 10 mg/kg
[18] = tested on: Rattus norvegicus; assay: Antidepressant activity in Sprague-Dawley rat assessed as reduction of immobility time at 56.6 mg/kg, ip measured up to 6 mins by forced swim test; type: functional, organism-based
[19] = target: Metabotropic glutamate receptor 2 (Rattus norvegicus) (UniProt P31421); assay: Negative allosteric modulation of rat mGlu2 receptor assessed as calcium mobilization at 30 uM by cell based fluorescence assay; type: functional
Metabotropic glutamate receptor 2 (Rattus norvegicus), sequence (P31421 19-872 limits assumed): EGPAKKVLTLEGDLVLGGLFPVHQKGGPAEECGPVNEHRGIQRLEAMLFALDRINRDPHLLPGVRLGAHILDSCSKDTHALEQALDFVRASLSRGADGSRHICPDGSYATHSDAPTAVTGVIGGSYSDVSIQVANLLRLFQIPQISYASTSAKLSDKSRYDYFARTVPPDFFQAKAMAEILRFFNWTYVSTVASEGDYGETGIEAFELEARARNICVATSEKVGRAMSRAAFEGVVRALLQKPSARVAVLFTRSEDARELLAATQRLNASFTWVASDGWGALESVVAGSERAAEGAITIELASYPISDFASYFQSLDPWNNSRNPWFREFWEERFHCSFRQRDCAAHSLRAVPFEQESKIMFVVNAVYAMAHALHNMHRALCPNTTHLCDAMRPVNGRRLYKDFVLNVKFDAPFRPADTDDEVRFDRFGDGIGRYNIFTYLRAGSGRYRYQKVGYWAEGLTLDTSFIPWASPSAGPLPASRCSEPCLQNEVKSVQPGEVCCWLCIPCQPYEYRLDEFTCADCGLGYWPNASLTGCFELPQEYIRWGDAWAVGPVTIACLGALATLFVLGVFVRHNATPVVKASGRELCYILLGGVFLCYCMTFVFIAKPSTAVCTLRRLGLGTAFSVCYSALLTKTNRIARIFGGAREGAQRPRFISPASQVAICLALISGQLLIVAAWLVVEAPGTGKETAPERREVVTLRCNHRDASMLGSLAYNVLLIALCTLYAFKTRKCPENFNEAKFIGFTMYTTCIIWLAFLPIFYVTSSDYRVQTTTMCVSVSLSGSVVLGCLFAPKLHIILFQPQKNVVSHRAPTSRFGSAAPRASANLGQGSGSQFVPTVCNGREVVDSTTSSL
Procedure, shortened: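 Rat mGlu2 calcium mobilization assay with fluorescence read-out; full concentration-response curve analysis up to 30 μM top concentration.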

[20] = in vivo; details: mouse, ip, 10 mg/kg
[21] = tested on: Mus musculus; assay: Anxiolytic activity in ip dosed CD1 mouse assessed as inhibition of marble burying behavior after 30 mins; type: functional, organism-based
[22] = tested on: Plasma; assay: Fraction unbound in rat plasma; type: ADME, cell-free
[23] = target: 5-hydroxytryptamine receptor 2B (Homo sapiens) (UniProt P41595); assay: Antagonist activity at 5HT2B receptor (unknown origin) up to 10 uM
[24] = tested on: MDCK; assay: Apparent permeability from basolateral to apical side in MDCK cells expressing human MDR1 gene; type: ADME, cell-based, Canis lupus familiaris; details: dog
Procedure, shortened: (§3)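 Permeability and P-gp efflux measured in MDCK cells transfected with human MDR1 gene.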

[25] = tested on: MDCK; assay: Apparent permeability from apical to basolateral side in MDCK cells expressing human MDR1 gene; type: ADME, cell-based, Canis lupus familiaris; details: dog; procedure, shortened: as §3
[26] = Plasma clearance in rat at 1 mg/kg, iv and 3 mg/kg, po; type: ADME, organism-based
Procedure, shortened: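 Rat PK, n = 2 each route. IV: 1.0 mg/kg as solution in 10% EtOH, 50% PEG 400, 40% saline (1 mg/mL). Oral: 3.0 mg/kg as fine microsuspension in 0.1% Tween 80 and 0.5% methyl cellulose in H2O (0.3 mg/mL). Plasma clearance and bioavailability derived from plasma levels.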

[27] = Cmax in mouse at 10 mg/kg, ip; type: ADME, organism-based; parameters: dose 10 mg/kg, route intraperitoneal; details: in vivo
[28] = tested on: Rattus norvegicus; assay: Half life in rat at 1 mg/kg, iv and 3 mg/kg, po; type: ADME, organism-based; details: in vivo; procedure, shortened: as §2
[29] = target: 5-hydroxytryptamine receptor 2B (Homo sapiens) (UniProt P41595); assay: Agonist activity at 5HT2B receptor (unknown origin) up to 10 uM
[30] = Oral bioavailability in rat at 3 mg/kg; type: ADME, organism-based; details: in vivo
[31] = tested on: Brain; assay: Fraction unbound in mouse brain; type: ADME, tissue-based
[32] = tested on: Mus musculus; assay: Anxiolytic activity in CD1 mouse assessed as inhibition of marble burying behavior at 56.6 mg/kg, ip after 30 mins; type: functional, organism-based
[33] = target: Metabotropic glutamate receptor 3 (Rattus norvegicus, UniProt P31422); assay: Negative allosteric modulation of rat mGlu3 receptor assessed as calcium mobilization by cell based fluorescence assay; type: functional
Metabotropic glutamate receptor 3, sequence (P31422 whole entry): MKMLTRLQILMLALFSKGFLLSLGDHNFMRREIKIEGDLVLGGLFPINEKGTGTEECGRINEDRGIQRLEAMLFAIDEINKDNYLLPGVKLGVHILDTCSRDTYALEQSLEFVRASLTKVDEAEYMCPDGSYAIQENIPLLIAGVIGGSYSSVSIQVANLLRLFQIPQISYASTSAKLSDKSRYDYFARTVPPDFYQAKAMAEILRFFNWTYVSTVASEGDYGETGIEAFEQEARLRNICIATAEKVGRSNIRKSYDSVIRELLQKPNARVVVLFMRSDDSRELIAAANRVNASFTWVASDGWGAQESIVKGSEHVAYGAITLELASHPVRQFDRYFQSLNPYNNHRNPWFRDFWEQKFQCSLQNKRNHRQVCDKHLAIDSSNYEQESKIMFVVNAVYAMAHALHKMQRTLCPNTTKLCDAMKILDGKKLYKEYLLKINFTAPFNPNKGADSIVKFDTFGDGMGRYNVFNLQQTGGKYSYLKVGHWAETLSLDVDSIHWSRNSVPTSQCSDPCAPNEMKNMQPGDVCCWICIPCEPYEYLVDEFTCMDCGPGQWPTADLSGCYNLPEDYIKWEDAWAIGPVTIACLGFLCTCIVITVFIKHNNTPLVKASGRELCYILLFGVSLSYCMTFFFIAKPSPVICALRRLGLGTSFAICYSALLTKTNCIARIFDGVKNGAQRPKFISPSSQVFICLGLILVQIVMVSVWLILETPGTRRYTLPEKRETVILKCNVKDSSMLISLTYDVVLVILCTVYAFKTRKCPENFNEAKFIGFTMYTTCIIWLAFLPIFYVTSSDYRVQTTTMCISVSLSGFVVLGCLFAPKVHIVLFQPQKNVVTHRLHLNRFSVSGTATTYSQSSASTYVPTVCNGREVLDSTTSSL
Procedure, shortened: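 Cell line stably expressing rat mGlu3 with the promiscuous G-protein Gα15. Calcium mobilization with fluorescence read-out, inhibition of the glutamate response. Full concentration-response curves, top concentration 30 μM. % Glu Max is the response with 30 μM test compound as a percentage of the maximal response to 100 μM glutamate. Values averaged over n-3.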

[34] = Plasma concentration in mouse at 10 mg/kg, ip after 30 mins; type: ADME, organism-based
Procedure, shortened: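 Single time-point tissue distribution in mice. Dosed IP as a fine microsuspension in 0.1% Tween 80 and 0.5% methyl cellulose in H2O (1 mg/mL). Plasma and brain were sampled 30 min post dose, n = 3.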

Structure (SMILES): C[C@@H]1CN(c2cccnc2F)C(=O)c2cc(COc3ccc(Cl)cn3)nn21
- Fu [1]: 0.052
- AUC(0-inf) [2]: 7.26 µM·h
- Fu [3]: 0.163
- Activity [4]: 1.71%
- EC50 [5]: > 30 µM
- clearance [6]: 37 mL/min/kg
- Vd [7]: 1.6 L/kg
- IC50 [8]: 25.6 µM
- inhibition [9]: 65%
- IC50 [10]: > 30 µM
- IC50 [11]: > 30 µM
- IC50 [12]: > 30 µM
- Cmax [13]: 4.57 µM
- Vd [14]: 1.4 L/kg
- AUC(0-inf) [15]: 11.5 µM·h
- half-life [16]: 42 min
- Tmax [17]: 12.3 min
- Activity [18]: Active
- Activity [19]: inactive
- Tmax [20]: 30 min
- inhibition [21]: Dose-dependent effect
- Fu [22]: 0.083
- Activity [23]: Active
- Papp [24]: 49.9 ×10⁻⁶ cm/s
- Papp [25]: 45 ×10⁻⁶ cm/s
- clearance [26]: 30 mL/min/kg
- Cmax [27]: 4.48 µM
- t1/2 [28]: 49 min
- Activity [29]: inactive
- bioavailability [30]: 60%
- Fu [31]: 0.035
- inhibition [32]: Active
- IC50 [33]: 392 nM
- concentration at 0.5 h [34]: 2290 nM
